The source made the active and inactive calls. The rule behind the calls is not given here.
Assays:
Danio rerio = organism: Danio rerio; experiment: Antiangiogenic activity in […]/EGFP transgenic zebrafish embryo assessed as destruction of subintestinal vessel at 0.5 to 1 uM incubated for 24 hrs by confocal microscopic method; type: functional, organism-based
Method in brief: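 Transgenic zebrafish with GFP-labeled vascular endothelium; embryos selected, […], exposed 24 h to 0.5 or 1 μM (DMSO vehicle, n = 10; apatinib 0.5 μM reference); SIVs imaged by confocal microscopy and counted per field; means ± SD, three independent experiments.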

MDA-MB-231 [1] = experiment: Downregulation of MMP9 protein expression in human MDA-MB-231 cells incubated with compound under normoxia for 1 hr followed by hypoxia induction and measured after 24 hrs by Western blot analysis; type: functional, cell-based
Method in brief: (§1)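 MDA-MB-231 cells given 2, 5 or 10 μM under normoxia 1 h, then hypoxia 24 h; E-cadherin, vimentin, MMP-2, MMP-9 by western blot, GAPDH loading control; three independent experiments.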

MDA-MB-231 [2] = experiment: Inhibition of cell migration in human MDA-MB-231 cells incubated with compound under normoxia for 1 hr followed by hypoxia induction and measured after 24 hrs by wound healing assay based inverted microscopic method; type: functional
Method in brief: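 Wound-healing: monolayer of MDA-MB-231 scratched, treated 2, 5, 10 μM or DMSO under normoxia 1 h then hypoxia 24 h; wound closure imaged; three independent experiments.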

[3] = molecular target: Hypoxia-inducible factor 1-alpha (Homo sapiens) (UniProt Q16665); experiment: Inhibition of HIF1alpha transcriptional activity in hypoxia-induced human HCCLM3 cells co-transfected with luciferase reporter plasmid containing five copies of HREs and pRL-SV40 plasmid encoding Renilla luciferase at 10 uM incubated with compound under normoxia for 1 hr followed by hypoxia induction and measured after 24 hrs by HRE-dependent dual luciferase reporter gene assay relative to control
Method in brief: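 LM3 cells co-transfected with firefly luciferase reporter carrying five HRE copies plus pRL-SV40 Renilla plasmid; after transfection treated and kept under hypoxia; firefly luminescence normalized to Renilla. Single-point inhibition rate at 10 μM; IC50 for selected compounds.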

MDA-MB-231 [4] = experiment: Induction of E-cadherin protein expression in human MDA-MB-231 cells incubated with compound under normoxia for 1 hr followed by hypoxia induction and measured after 24 hrs by Western blot analysis; type: functional, cell-based; method in brief: as §1
MDA-MB-231 [5] = experiment: Induction of apoptosis in human MDA-MB-231 cells at 2 to 10 uM incubated for 24 hrs; type: cell-based; settings: mda-mb-231, 24 h
[6] = molecular target: Hypoxia-inducible factor 1-alpha (Homo sapiens) (UniProt Q16665); experiment: (§2) Potency index, ratio of IC50 for 2-Methyl-N-phenethylthiazole-4-carboxamide to IC50 for test compound for inhibition of HIF1alpha transcriptional activity in hypoxia-induced human HCCLM3 cells incubated with compound under normoxia for 1 hr followed by hypoxia induction and measured after 24 hrs by HRE-dependent dual luciferase reporter gene assay
MDA-MB-231 [7] = experiment: (§3) Antimetastatic activity against human MDA-MB-231 cells stable expressing luciferase xenografted in ip dosed BALB/c nude mouse assessed as reduction in lung colonization of tumor cells administered every 2 days for 3 weeks starting at 24 hrs post-trensfection and measured at 24 hrs after final dose by bioluminescent imaging assay; type: functional, organism-based
Method in brief: (§4)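 Luciferase-expressing MDA-MB-231 cells injected into tail vein of BALB/c nude mice; i.p. vehicle or 15 and 30 mg/kg starting 24 h later, every 2 days for 20 days; bioluminescence imaged 24 h after last dose; lungs examined by H&E histology; n = 4 per group, mean ± SD.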

HCCLM3 = experiment: Inhibition of HIF1alpha accumulation in hypoxia-induced human HCCLM3 cells at 10 uM incubated with compound under normoxia for 1 hr followed by hypoxia induction and measured after 24 hrs by Western blot analysis; type: functional, cell-based
Method in brief: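 LM3 cells treated at 10 μM under hypoxia; HIF-1α protein by western blot, LW6 as reference.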

MDA-MB-231 [8] = experiment: Inhibition of vimentin protein expression in human MDA-MB-231 cells incubated with compound under normoxia for 1 hr followed by hypoxia induction and measured after 24 hrs by Western blot analysis; type: functional, cell-based; method in brief: as §1
[9] = Cytotoxicity against human HCCLM3 cells assessed as reduction in cell viability incubated for 48 hrs by MTT assay; type: cell-based
[10] = molecular target: Hypoxia-inducible factor 1-alpha (Homo sapiens) (UniProt Q16665); experiment: as §2, with “LW6” for “2-Methyl-N-phenethylthiazole-4-carboxamide”
HUVEC [11] = experiment: Antiangiogenic activity in HUVEC assessed as disruption in capillary-like tubule formation at 5 uM incubated under hypoxia for 12 hrs by inverted microscopic method; type: functional, Homo sapiens
Method in brief: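 HUVECs on matrigel-precoated wells, incubated under hypoxia with 5 μM compound; tubule branches photographed; three independent experiments.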

HUVEC [12] = experiment: Antiangiogenic activity in HUVEC assessed as suppression of capillary-like tubule formation at 2 to 5 uM incubated under hypoxia for 12 hrs by inverted microscopic method; type: functional, cell-based; settings: Homo sapiens
Method in brief: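 HUVECs seeded on matrigel-precoated wells under hypoxia, treated at 2 or 5 μM; capillary-like tubule branches photographed; representative of three independent experiments.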

MDA-MB-231 [13] = experiment: Inhibition of cell growth in human MDA-MB-231 cells at 2 to 10 uM incubated for 24 hrs; type: cell-based; settings: mda-mb-231, 24 h
SK-OV-3 = experiment: Inhibition of HIF1alpha accumulation in hypoxia-induced human SKOV3 cells incubated with compound under normoxia for 1 hr followed by hypoxia induction and measured after 24 hrs by Western blot analysis; type: functional, cell-based
Method in brief: (§5)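 MDA-MB-231, SKOV3 and HeLa cells exposed to hypoxia with compound at a range of concentrations; HIF-1α accumulation assessed by western blot.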

MDA-MB-231 [14] = experiment: Inhibition of cell invasion in human MDA-MB-231 cells incubated with compound under normoxia for 1 hr followed by hypoxia induction and measured after 24 hrs by transwell assay/crystal violet staining based inverted microscopic method; type: functional
Method in brief: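 Transwell with MDA-MB-231 cells in upper chamber on matrigel-precoated inserts; 2, 5, 10 μM under normoxia 1 h then hypoxia 24 h; invaded cells stained with crystal violet and counted; three experiments, means ± SD.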

[15] = molecular target: Hypoxia-inducible factor 1-alpha (Homo sapiens) (UniProt Q16665); experiment: Induction of HIF1alpha (unknown origin) degradation
HUVEC [16] = experiment: Antiproliferative activity against HUVEC at 2 to 5 uM; type: cell-based; settings: human
HUVEC [17] = experiment: Antiangiogenic activity in HUVEC assessed as reduction in VEGF mRNA expression incubated with compound under normoxia for 1 hr followed by hypoxia induction and measured after 24 hrs by real time-PCR analysis; type: functional, cell-based; settings: Homo sapiens
Method in brief: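 HUVECs treated with 0.5 or 1 μM; VEGF mRNA by real-time PCR, normalized to GAPDH, compared with normoxia and untreated hypoxic controls; means ± SD of three independent experiments.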

MDA-MB-231 [18] = experiment: Inhibition of HIF1alpha accumulation in hypoxia-induced human MDA-MB-231 cells incubated with compound under normoxia for 1 hr followed by hypoxia induction and measured after 24 hrs by Western blot analysis; type: functional, cell-based; method in brief: as §5
MDA-MB-231 [19] = experiment: Downregulation of MMP2 protein expression in human MDA-MB-231 cells incubated with compound under normoxia for 1 hr followed by hypoxia induction and measured after 24 hrs by Western blot analysis; type: functional, cell-based; method in brief: as §1
MDA-MB-231 [20] = experiment: as §3, with “final doses” for “final dose”, “by H and E staining method” for “by bioluminescent imaging assay”; type: functional, organism-based; method in brief: as §4
[21] = Toxicity in BALB/c nude mouse xenografted with human MDA-MB-231 cells stable expressing luciferase assessed as change in body weight at 15 to 30 mg/kg, ip administered every 2 days for 3 weeks starting at 24 hrs post-trensfection; type: organism-based; settings: in vivo
Method in brief: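 Tail-vein luciferase MDA-MB-231 lung-metastasis model in BALB/c nude mice; 15 or 30 mg/kg i.p. every 2 days for 20 days from 24 h post-injection; body weight recorded at study end.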

HeLa = experiment: Inhibition of HIF1alpha accumulation in hypoxia-induced human HeLa cells incubated with compound under normoxia for 1 hr followed by hypoxia induction and measured after 24 hrs by Western blot analysis; type: functional, cell-based; method in brief: as §5

Hypoxia-inducible factor 1-alpha (Homo sapiens), sequence (Q16665 whole entry, looked up): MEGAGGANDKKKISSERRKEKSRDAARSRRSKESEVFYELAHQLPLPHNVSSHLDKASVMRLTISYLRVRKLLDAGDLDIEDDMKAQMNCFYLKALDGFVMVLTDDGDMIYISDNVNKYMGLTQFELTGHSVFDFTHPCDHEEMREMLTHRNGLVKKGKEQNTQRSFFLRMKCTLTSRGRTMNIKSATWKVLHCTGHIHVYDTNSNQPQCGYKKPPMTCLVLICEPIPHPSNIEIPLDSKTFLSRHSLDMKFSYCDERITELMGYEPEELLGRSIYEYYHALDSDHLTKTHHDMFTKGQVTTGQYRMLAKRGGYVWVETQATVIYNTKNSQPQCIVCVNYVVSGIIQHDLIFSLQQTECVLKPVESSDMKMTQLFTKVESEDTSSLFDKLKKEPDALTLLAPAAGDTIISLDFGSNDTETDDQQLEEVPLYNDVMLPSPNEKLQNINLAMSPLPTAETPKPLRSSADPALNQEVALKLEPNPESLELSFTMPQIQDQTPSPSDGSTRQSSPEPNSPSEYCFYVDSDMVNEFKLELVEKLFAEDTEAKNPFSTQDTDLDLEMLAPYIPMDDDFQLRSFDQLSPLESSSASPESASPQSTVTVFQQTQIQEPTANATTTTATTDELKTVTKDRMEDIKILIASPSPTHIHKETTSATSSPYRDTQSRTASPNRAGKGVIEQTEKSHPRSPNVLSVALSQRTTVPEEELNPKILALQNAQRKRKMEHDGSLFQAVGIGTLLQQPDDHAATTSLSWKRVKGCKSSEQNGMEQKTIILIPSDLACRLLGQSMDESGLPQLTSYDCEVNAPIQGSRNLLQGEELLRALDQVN

For COc1ccccc1-c1ccc(C(=O)NCCc2ccccc2F)nc1, the Activity (Danio rerio) was “Active”, the inhibition (MDA-MB-231 [1]) was “Dose-dependent effect” and the inhibition (MDA-MB-231 [2]) was “Dose-dependent effect”. The inhibition [3] was 91.4 to 97.7%, the Activity (MDA-MB-231 [4]) was “Dose-dependent effect” and the Activity (MDA-MB-231 [5]) was “Non-Toxic”. For the same compound, the Ratio IC50 [6] was 170, the Activity (MDA-MB-231 [7]) was “Dose-dependent effect” and the “HIF-1α accumulation inhibition (qualitative)” value (HCCLM3) was “Active”. The inhibition (MDA-MB-231 [8]) was “Dose-dependent effect”, the CC50 at 48 h [9] was over 50 µM and the Ratio IC50 [10] was 10. The Activity (HUVEC [11]) was 100%, the Activity (HUVEC [12]) was “Active” and the “growth inhibition (GI)” value (MDA-MB-231 [13]) was “Non-Toxic”. For the same compound, the inhibition (SK-OV-3) was “Dose-dependent effect”, the inhibition (MDA-MB-231 [14]) was “Dose-dependent effect” and the Activity [15] was “Active”. The Activity (HUVEC [16]) was “Non-Toxic”, the Activity (HUVEC [17]) was “Dose-dependent effect” and the inhibition (MDA-MB-231 [18]) was “Dose-dependent effect”. The inhibition (MDA-MB-231 [19]) was “Dose-dependent effect”, the Activity (MDA-MB-231 [20]) was “Dose-dependent effect” and the Activity [21] was “Non-Toxic”. For the same compound, the inhibition (HeLa) was “Dose-dependent effect”.

Reference: ChEMBL document CHEMBL4354811, “Discovery of Novel Aryl Carboxamide Derivatives as Hypoxia-Inducible Factor 1α Signaling Inhibitors with Potent Activities of Anticancer Metastasis” (J Med Chem, 2019)
